In ChEMBL document CHEMBL1136453, “New classes of antibacterial oxazolidinones with C-5, methylene O-linked heterocyclic side chains” (2003):
≈ marks a conversion by molar mass, not a printed value.

Legend:
Staphylococcus aureus [1] = assay: In vitro minimum inhibitory concentration against coagulase negative Staphylococcus aureus methicillin resistant (CNSMR); type: functional
Staphylococcus aureus [2] = assay: In vitro minimum inhibitory concentration against Staphylococcus aureus Oxford; type: functional
Staphylococcus aureus [3] = assay: In vitro minimum inhibitory concentration against Staphylococcus aureus MRQR; type: functional
Streptococcus pyogenes = assay: In vitro minimum inhibitory concentration against Streptococcus pyogenes penicillin sensitive; type: functional
Outline: (§1)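 Agar dilution per NCCLS protocol with doubling dilutions from 128 to 0.008 mg/L, incubated at 37 °C. Strains came from an in-house culture collection. MIC reported in mg/L.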

Enterococcus faecalis = assay: In vitro minimum inhibitory concentration against Enterococcus faecalis; type: functional; outline: as §1
Staphylococcus aureus [4] = assay: In vivo antibacterial activity against Staphylococcus aureus after intravenous administration (10 mg/kg) in mice using (MTT) mouse thigh test
[5] = In vivo antibacterial activity against Staphylococcus aureus after intravenous administration (5 mg/kg) in mice using (MTT) mouse thigh test
[6] = Staphylococcus aureus, read-out: MIC

SMILES	MIC (Staphylococcus aureus [1]) [µg/mL]	MIC (Staphylococcus aureus [2]; [6]) [µg/mL]	MIC (Staphylococcus aureus [3]) [µg/mL]	MIC (Streptococcus pyogenes) [µg/mL]	MIC (Enterococcus faecalis) [µg/mL]	Activity (Staphylococcus aureus [4])	Activity [5]	MIC (Staphylococcus aureus [2]) [µg/mL]
Cc1ccnc(OC[C@H]2CN(c3ccc(C4=CCOCC4)c(F)c3)C(=O)O2)c1	2 (≈ 5.2 µM)	2 (≈ 5.2 µM)	2 (≈ 5.2 µM)	4 (≈ 10.4 µM)	4 (≈ 10.4 µM)	–	–	–
O=C1O[C@@H](COc2ncccn2)CN1c1ccc(C2=CCOCC2)c(F)c1	16 (≈ 43.1 µM)	16 (≈ 43.1 µM)	16 (≈ 43.1 µM)	32 (≈ 86.2 µM)	64 (≈ 172 µM)	–	–	–
Cc1cc(OC[C@H]2CN(c3ccc(C4=CCOCC4)c(F)c3)C(=O)O2)no1	2 (≈ 5.34 µM)	1 (≈ 2.67 µM)	2 (≈ 5.34 µM)	4 (≈ 10.7 µM)	4 (≈ 10.7 µM)	-0.45	–	–
CS(=O)(=O)c1ccc(N2C[C@H](COc3nccs3)OC2=O)cc1F	32 (≈ 85.9 µM)	16 (≈ 43 µM)	16 (≈ 43 µM)	16 (≈ 43 µM)	32 (≈ 85.9 µM)	–	–	–
O=C1O[C@@H](COc2cnccn2)CN1c1ccc(C2=CCOCC2)c(F)c1	1 (≈ 2.69 µM)	1 (≈ 2.69 µM)	1 (≈ 2.69 µM)	1 (≈ 2.69 µM)	2 (≈ 5.39 µM)	0.35	0.22	–
O=C1O[C@@H](COc2cccnc2)CN1c1ccc(C2=CCOCC2)c(F)c1	4 (≈ 10.8 µM)	4 (≈ 10.8 µM)	4 (≈ 10.8 µM)	8 (≈ 21.6 µM)	8 (≈ 21.6 µM)	–	–	–
O=C1O[C@@H](COc2cnsn2)CN1c1ccc(C2=CCOCC2)c(F)c1	0.25 (≈ 0.662 µM)	0.25 (≈ 0.662 µM)	0.25 (≈ 0.662 µM)	0.25 (≈ 0.662 µM)	0.5 (≈ 1.32 µM)	0.45	0.11	–
O=C([C@@H](O)CS(=O)(=O)CCO)N1CC=C(c2c(F)cc(N3C[C@H](COc4ccon4)OC3=O)cc2F)CC1	0.25 (≈ 0.448 µM)	0.25 (≈ 0.448 µM)	0.5 (≈ 0.897 µM)	0.25 (≈ 0.448 µM)	0.5 (≈ 0.897 µM)	0.32	0.1	–
O=C(OC[C@@H](O)CO)N1CC=C(c2ccc(N3C[C@H](COc4ccon4)OC3=O)cc2F)CC1	0.5 (≈ 1.05 µM)	0.25 (≈ 0.524 µM)	0.5 (≈ 1.05 µM)	0.5 (≈ 1.05 µM)	1 (≈ 2.09 µM)	0.48	0.27	–
C[C@H](O)C(=O)N1CC=C(c2c(F)cc(N3C[C@H](COc4ccon4)OC3=O)cc2F)CC1	0.5 (≈ 1.11 µM)	0.5 (≈ 1.11 µM)	0.5 (≈ 1.11 µM)	1 (≈ 2.23 µM)	1 (≈ 2.23 µM)	1.16	0.64	–
O=C1O[C@@H](COc2ccon2)CN1c1cc(F)c(C2=CCN(Cc3nccs3)CC2)c(F)c1	1 (≈ 2.11 µM)	0.5 (≈ 1.05 µM)	1 (≈ 2.11 µM)	1 (≈ 2.11 µM)	2 (≈ 4.22 µM)	0.28	0.07	–
CS(=O)(=O)C[C@@H](O)C(=O)N1CC=C(c2c(F)cc(N3C[C@H](COc4ccon4)OC3=O)cc2F)CC1	0.25 (≈ 0.474 µM)	0.25 (≈ 0.474 µM)	0.25 (≈ 0.474 µM)	0.5 (≈ 0.948 µM)	0.5 (≈ 0.948 µM)	1.42	1.02	–
Cc1nnc(OC[C@H]2CN(c3ccc(C4=CCOCC4)c(F)c3)C(=O)O2)o1	8 (≈ 21.3 µM)	4 (≈ 10.7 µM)	4 (≈ 10.7 µM)	8 (≈ 21.3 µM)	8 (≈ 21.3 µM)	–	–	–
COC(=O)c1cc(OC[C@H]2CN(c3ccc(C4=CCOCC4)c(F)c3)C(=O)O2)no1	32 (≈ 76.5 µM)	8 (≈ 19.1 µM)	16 (≈ 38.2 µM)	16 (≈ 38.2 µM)	128 (≈ 306 µM)	–	–	–
O=C([C@H](O)CO)N1CC=C(c2c(F)cc(N3C[C@H](COc4ccon4)OC3=O)cc2F)CC1	0.5 (≈ 1.07 µM)	0.25 (≈ 0.537 µM)	0.25 (≈ 0.537 µM)	0.25 (≈ 0.537 µM)	0.5 (≈ 1.07 µM)	0.55	–	–
O=C(CO)N1CC=C(c2ccc(N3C[C@H](COc4cnsn4)OC3=O)cc2F)CC1	0.25 (≈ 0.575 µM)	0.13 (≈ 0.299 µM)	0.25 (≈ 0.575 µM)	0.25 (≈ 0.575 µM)	0.25 (≈ 0.575 µM)	1.21	0.78	–
O=C1O[C@@H](Cn2ccccc2=O)CN1c1ccc(C2=CCOCC2)c(F)c1	32 (≈ 86.4 µM)	–	32 (≈ 86.4 µM)	32 (≈ 86.4 µM)	64 (≈ 173 µM)	–	–	32 (≈ 86.4 µM)
O=C(C(CO)Cn1ccnc1)N1CC=C(c2c(F)cc(N3C[C@H](COc4ccon4)OC3=O)cc2F)CC1 (some centres not stated)	2 (≈ 3.78 µM)	1 (≈ 1.89 µM)	2 (≈ 3.78 µM)	1 (≈ 1.89 µM)	2 (≈ 3.78 µM)	–	–	–
O=C1O[C@@H](COc2ccon2)CN1c1ccc(C2=CCOCC2)c(F)c1	0.5 (≈ 1.39 µM)	0.5 (≈ 1.39 µM)	0.5 (≈ 1.39 µM)	0.5 (≈ 1.39 µM)	1 (≈ 2.78 µM)	0.06	-0.07	–
Cc1cc(OC[C@H]2CN(c3cc(F)c(C4=CCN(C(=O)[C@@H](O)CO)CC4)c(F)c3)C(=O)O2)on1	1 (≈ 2.09 µM)	1 (≈ 2.09 µM)	2 (≈ 4.17 µM)	2 (≈ 4.17 µM)	2 (≈ 4.17 µM)	–	–	–
O=C(CO)N1CC=C(c2c(F)cc(N3C[C@H](COc4cnsn4)OC3=O)cc2F)CC1	0.25 (≈ 0.553 µM)	0.13 (≈ 0.287 µM)	0.25 (≈ 0.553 µM)	0.25 (≈ 0.553 µM)	0.5 (≈ 1.11 µM)	1.72	1.05	–
